# According to publication PMC8237303 (Heliyon, 2021):
# Legend:
# [1] = target: Dopamine D5 receptor (Human) (Homo sapiens, UniProt P21918); test: [3H]SCH 23390 binding assay; conditions: 0.1 mM l-menthol; Human recombinant
# mouse ambulation = test: Measurement of mouse ambulatory activity; assay type: in vivo; conditions: mice
# Outline: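 Ambulometer (SAM-10) recording; 30-min adaptation, then s.c. saline or 100, 200, 400 or 800 mg/kg test compound; n = 19–20 mice per group. Each mouse's activity normalized to its total adaptation-period activity, binned per 10 min (median, quartiles); total normalized activity over 60 min post-dose compared by Kruskal-Wallis then Wilcoxon versus vehicle, P < 0.05.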
# [2] = system: Nicotinic receptor (Human); test: [3H]-; assay type: binding; conditions: 0.1 mM l-menthol; Human receptor (Non-recombinant)
# GABA B receptor = GABA B receptor (Rattus norvegicus, UniProt Q9Z0U4); test: gamma-[3H]-Aminobutyric Acid; assay type: binding; conditions: 0.1 mM l-menthol; Rat cerebellum
# K channel KA = test: [125I]-Dendrotoxin binding assay; conditions: 0.1 mM l-menthol; Rat cerebral cortex
# K Channel SkCa = test: [125I]-Apamin binding assay; conditions: 0.1 mM l-menthol; Rat whole brain
# Leukotriene D4 receptor = Leukotriene D4 receptor (Cavia porcellus, UniProt Q2NNR5); test: [3H]-Leukotriene D4 binding assay; conditions: 0.1 mM l-menthol; Guinea pig lung
# Ca Channel (Type N) = Ca Channel (Type N) (Rattus norvegicus, UniProt Q02294); assay type: binding
# Leukotriene B4 receptor = test: [3H]-Leukotriene B4 binding assay; conditions: 0.1 mM l-menthol; Guinea pig lung
# [3] = target: Neurokinin NK2 receptor (Human) (Homo sapiens, UniProt P21452); test: [3H]-SR 48968 binding assay; conditions: 0.1 mM l-menthol; Human recombinant
# [4] = system: 88 different ligands for specific biomolecules; test: Binding assay, 88 different ligands; conditions: 0.1 mM l-menthol
# [5] = target: Neurotensin NT1 receptor (Human) (Homo sapiens, UniProt P30989); test: [125I]-Neurotensin binding assay; conditions: 0.1 mM l-menthol; Human recombinant
# [6] = target: Muscarinic M2 receptor (Human) (Homo sapiens, UniProt P08172); test: [3H]-Scopolamine Methyl Chloride binding assay; conditions: 0.1 mM l-menthol; Human recombinant
# CCK A receptor (Human) = CCK A receptor (Human) (Homo sapiens, UniProt P32238); test: [125I]-Cholecystokinin Octapeptide binding assay; conditions: 0.1 mM l-menthol; Human recombinant
# [7] = target: Cannabinoid CB2 receptor (Human) (Homo sapiens, UniProt P34972); test: [3H]-CP-55,940 binding assay; conditions: 0.1 mM l-menthol; Human recombinant
# [8] = system: Ca channel (Type L, Benzothiazepine); test: [3H]-; assay type: binding; conditions: 0.1 mM l-menthol; Rat cerebral cortex
# [9] = target: Opiate μ receptor (Human) (Homo sapiens, UniProt P35372); test: [3H]-Diprenorphine binding assay; conditions: 0.1 mM l-menthol; Human recombinant
# [10] = target: Serotonin 5HT1A receptor (Human) (Homo sapiens, UniProt P08908); test: [3H]-8-Hydreoxy-DPAT binding assay; conditions: 0.1 mM l-menthol; Human recombinant
# IP3 receptor = test: D-[3H]-Inositol-1,4,5-Triphosphate binding assay; conditions: 0.1 mM l-menthol; Rat cerebellum
# [11] = target: Prostanoid EP2 receptor (Human) (Homo sapiens, UniProt P43116); test: [3H]-Prostaglandin E2 binding assay; conditions: 0.1 mM l-menthol; Human recombinant
# [12] = target: Adenosine A3 receptor (Human) (Homo sapiens, UniProt P0DMS8); test: [125I]-AB-MECA binding assay; conditions: 0.1 mM l-menthol; Human recombinant
# [13] = system: Glutamate (NMDA polyamine site); test: [3H]-Ifenprodil binding assay; conditions: 0.1 mM l-menthol; Rat cerebral cortex
# [14] = target: Vasopressin V2 receptor (Human) (Homo sapiens, UniProt P30518); test: [3H]-Vasopressin, 8-L-Arginine binding assay; conditions: 0.1 mM l-menthol; Human recombinant
# [15] = system: Ca channel (Type L, Phenylalkylamine); test: [3H]-; assay type: binding; conditions: 0.1 mM l-menthol; Rat cerebral cortex
# [16] = target: Norepinephrine transporter (Human) (Homo sapiens, UniProt P23975); test: [3H]-Nisoxetine hydrochloride binding assay; conditions: 0.1 mM l-menthol; Human recombinant
# [17] = target: Dopamien D1 receptor (Human) (Homo sapiens, UniProt P21728); test: [3H]–SCH–23390 hydrochloride binding assay; conditions: 0.1 mM l-menthol; Human recombinant
# CRF1 receptor (Human) = target: T1, CRF1 receptor (Human) (Homo sapiens, UniProt P34998); test: [125I]-Corticotropin Releasing Factor; assay type: binding; conditions: 0.1 mM l-menthol; Human recombinant
# T1 sequence (P34998 24-415): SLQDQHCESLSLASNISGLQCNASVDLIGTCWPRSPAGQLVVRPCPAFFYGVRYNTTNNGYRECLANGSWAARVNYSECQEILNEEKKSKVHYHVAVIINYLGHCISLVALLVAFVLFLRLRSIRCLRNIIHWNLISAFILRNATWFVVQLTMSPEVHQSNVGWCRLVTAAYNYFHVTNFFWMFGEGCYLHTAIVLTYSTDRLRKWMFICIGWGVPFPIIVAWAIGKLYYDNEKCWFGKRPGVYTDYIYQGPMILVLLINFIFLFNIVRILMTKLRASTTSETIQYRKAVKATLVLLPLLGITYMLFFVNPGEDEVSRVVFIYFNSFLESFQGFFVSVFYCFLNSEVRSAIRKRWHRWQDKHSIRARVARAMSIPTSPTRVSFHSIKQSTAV
# [18] = target: α2B-Adrenergic receptor (Human) (Homo sapiens, UniProt P18089); assay type: binding
# [19] = target: Angiotensin AT1 receptor (Human) (Homo sapiens, UniProt P30556); test: [125I]-Angiotensin II; assay type: binding; conditions: 0.1 mM l-menthol; Human recombinant
# [20] = target: Testosterone receptor (Human) (Homo sapiens, UniProt P10275); test: [3H]-Methyltrienolone; assay type: binding; conditions: 0.1 mM l-menthol
# [21] = system: Glutamate receptor (Kainate); test: [3H]-Kainic Acid binding assay; conditions: 0.1 mM l-menthol; Rat whole brain
# [22] = target: Muscarinic M3 receptor (Human) (Homo sapiens, UniProt P20309); assay type: binding; conditions: 0.1 mM l-menthol; Human recombinant
# [23] = target: Adenosine A1 receptor (Human) (Homo sapiens, UniProt P30542); test: [3H]8-Cyclopentyl-1,3-dipropylxanthine; assay type: binding; conditions: 0.1 mM l-menthol; Human recombinant
# Vasopressin V1 receptor = Vasopressin V1 receptor (Rattus norvegicus, UniProt P30560); test: [3H]-Vasopressin, 8-L-Arginine binding assay; conditions: 0.1 mM l-menthol; Rat liver
# [24] = target: α2C-Adrenergic receptor (Human) (Homo sapiens, UniProt P18825); test: [3H]-Rauwolscine hydrochloride binding assay; conditions: 0.1 mM l-menthol; Human recombinant
# GABA B receptor, sequence (Q9Z0U4 20-960): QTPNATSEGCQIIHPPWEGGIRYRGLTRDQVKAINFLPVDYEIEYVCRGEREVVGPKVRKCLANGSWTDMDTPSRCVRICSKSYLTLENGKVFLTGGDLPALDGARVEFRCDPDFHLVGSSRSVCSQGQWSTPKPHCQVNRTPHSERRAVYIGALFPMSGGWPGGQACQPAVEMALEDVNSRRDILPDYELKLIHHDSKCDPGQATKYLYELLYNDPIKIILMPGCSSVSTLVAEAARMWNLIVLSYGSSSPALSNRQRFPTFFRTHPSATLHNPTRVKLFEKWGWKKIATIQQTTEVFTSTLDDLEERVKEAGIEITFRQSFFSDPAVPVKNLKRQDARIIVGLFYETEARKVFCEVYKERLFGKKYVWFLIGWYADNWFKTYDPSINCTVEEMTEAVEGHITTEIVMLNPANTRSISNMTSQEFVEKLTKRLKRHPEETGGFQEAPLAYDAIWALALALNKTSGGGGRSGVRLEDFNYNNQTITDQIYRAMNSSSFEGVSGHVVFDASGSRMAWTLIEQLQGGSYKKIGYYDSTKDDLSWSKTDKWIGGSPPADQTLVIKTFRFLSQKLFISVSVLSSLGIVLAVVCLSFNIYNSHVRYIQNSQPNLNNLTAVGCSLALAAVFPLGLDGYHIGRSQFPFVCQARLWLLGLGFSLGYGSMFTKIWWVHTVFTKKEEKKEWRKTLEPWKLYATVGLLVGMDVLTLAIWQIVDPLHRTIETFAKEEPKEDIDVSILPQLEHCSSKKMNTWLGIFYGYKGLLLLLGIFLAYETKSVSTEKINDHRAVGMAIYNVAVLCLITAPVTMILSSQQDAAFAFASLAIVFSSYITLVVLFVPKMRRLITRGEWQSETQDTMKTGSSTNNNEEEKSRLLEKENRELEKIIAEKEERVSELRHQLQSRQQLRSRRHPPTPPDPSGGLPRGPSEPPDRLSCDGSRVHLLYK
# GABA B receptor, sequence (O88871 41-940 partner): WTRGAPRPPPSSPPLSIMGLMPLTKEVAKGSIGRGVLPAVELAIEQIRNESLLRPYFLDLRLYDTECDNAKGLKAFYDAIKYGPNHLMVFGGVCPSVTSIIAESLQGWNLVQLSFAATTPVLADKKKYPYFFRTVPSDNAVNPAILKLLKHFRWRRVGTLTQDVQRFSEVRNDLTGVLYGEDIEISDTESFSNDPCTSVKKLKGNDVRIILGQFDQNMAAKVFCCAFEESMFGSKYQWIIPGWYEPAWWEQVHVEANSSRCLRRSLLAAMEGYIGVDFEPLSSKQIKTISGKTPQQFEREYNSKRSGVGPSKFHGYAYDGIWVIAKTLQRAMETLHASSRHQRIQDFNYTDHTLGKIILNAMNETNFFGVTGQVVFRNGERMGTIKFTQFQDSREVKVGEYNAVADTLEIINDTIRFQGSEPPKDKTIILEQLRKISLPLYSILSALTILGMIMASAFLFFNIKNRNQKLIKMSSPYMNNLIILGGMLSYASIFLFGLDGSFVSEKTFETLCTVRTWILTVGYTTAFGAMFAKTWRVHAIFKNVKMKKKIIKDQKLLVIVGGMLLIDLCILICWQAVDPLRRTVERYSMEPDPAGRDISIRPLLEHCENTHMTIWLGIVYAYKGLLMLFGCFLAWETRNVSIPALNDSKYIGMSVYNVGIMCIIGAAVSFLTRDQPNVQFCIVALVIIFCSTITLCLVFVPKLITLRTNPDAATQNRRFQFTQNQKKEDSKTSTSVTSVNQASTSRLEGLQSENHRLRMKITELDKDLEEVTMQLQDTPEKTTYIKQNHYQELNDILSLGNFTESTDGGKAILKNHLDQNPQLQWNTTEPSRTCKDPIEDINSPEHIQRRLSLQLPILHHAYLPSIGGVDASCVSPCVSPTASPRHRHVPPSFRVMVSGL
# Adenosine A1 receptor (Human), sequence (P30542 whole entry): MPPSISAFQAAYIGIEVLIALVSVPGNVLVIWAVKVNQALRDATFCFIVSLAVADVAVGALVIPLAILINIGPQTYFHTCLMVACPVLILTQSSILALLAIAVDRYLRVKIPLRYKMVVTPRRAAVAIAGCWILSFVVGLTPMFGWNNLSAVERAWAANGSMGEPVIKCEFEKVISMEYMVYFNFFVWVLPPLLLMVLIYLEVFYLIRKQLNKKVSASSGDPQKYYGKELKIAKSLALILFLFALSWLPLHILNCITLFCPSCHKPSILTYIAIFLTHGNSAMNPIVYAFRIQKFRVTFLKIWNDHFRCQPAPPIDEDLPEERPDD
# Serotonin 5HT1A receptor (Human), sequence (P08908 whole entry): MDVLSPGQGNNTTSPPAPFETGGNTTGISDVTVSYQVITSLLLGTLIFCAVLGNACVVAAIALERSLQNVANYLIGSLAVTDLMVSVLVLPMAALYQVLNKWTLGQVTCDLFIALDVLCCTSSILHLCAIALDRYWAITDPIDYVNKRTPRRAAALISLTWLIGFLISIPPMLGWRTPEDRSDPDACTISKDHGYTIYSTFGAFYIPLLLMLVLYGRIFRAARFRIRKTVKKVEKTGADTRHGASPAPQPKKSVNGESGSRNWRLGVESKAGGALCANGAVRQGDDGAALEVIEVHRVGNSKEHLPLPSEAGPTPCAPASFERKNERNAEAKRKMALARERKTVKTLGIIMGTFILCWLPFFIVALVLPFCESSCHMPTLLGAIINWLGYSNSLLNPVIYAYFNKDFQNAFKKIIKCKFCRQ
# Dopamine D5 receptor (Human), sequence (P21918 whole entry): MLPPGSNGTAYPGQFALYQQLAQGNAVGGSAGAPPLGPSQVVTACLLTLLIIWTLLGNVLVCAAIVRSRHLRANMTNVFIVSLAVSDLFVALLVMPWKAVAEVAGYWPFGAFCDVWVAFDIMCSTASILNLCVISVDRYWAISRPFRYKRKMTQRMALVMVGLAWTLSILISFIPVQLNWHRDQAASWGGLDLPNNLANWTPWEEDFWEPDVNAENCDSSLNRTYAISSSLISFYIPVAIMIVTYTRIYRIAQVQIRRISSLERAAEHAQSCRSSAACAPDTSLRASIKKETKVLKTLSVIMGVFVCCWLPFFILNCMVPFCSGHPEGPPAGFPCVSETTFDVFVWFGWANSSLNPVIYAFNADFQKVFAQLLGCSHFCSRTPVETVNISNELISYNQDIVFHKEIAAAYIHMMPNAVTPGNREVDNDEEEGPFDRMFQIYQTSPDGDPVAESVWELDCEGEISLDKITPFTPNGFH
# Adenosine A3 receptor (Human), sequence (P0DMS8 whole entry): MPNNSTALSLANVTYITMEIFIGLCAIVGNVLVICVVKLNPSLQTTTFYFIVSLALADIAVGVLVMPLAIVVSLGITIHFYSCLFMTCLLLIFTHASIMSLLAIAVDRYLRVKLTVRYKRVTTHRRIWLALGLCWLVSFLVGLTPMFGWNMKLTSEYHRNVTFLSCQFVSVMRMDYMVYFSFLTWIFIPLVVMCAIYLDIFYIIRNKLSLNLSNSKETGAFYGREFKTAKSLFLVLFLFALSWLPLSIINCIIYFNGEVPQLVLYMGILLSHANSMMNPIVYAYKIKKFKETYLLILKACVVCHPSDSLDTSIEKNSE
# Vasopressin V2 receptor (Human), sequence (P30518 whole entry): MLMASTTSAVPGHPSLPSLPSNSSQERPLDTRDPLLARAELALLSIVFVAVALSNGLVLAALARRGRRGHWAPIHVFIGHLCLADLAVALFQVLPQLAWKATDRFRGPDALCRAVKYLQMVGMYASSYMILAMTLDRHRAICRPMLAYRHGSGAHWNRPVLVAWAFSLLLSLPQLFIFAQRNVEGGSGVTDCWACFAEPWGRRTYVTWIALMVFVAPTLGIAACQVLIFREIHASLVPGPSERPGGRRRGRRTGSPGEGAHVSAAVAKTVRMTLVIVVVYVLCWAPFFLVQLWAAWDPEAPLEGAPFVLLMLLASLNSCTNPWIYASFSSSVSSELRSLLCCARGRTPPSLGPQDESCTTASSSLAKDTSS
# Angiotensin AT1 receptor (Human), sequence (P30556 whole entry): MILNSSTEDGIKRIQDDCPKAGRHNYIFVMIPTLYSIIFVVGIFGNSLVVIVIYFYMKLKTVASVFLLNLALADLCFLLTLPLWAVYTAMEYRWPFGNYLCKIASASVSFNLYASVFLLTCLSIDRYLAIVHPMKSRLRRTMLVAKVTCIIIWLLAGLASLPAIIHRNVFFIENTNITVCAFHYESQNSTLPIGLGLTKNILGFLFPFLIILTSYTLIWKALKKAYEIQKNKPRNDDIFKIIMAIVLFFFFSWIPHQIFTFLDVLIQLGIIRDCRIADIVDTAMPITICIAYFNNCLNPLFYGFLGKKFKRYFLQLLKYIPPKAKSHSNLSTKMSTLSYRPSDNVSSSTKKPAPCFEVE
# Prostanoid EP2 receptor (Human), sequence (P43116 whole entry): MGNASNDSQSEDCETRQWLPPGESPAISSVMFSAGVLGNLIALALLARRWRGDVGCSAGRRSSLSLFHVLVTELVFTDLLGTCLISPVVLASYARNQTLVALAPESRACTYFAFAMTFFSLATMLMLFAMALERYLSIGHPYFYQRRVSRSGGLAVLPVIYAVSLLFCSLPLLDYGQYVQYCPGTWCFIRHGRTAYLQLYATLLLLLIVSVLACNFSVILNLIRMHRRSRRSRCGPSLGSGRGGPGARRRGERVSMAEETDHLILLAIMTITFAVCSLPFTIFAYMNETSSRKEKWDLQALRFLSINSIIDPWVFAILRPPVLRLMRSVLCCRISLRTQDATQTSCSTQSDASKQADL
# Neurotensin NT1 receptor (Human), sequence (P30989 whole entry): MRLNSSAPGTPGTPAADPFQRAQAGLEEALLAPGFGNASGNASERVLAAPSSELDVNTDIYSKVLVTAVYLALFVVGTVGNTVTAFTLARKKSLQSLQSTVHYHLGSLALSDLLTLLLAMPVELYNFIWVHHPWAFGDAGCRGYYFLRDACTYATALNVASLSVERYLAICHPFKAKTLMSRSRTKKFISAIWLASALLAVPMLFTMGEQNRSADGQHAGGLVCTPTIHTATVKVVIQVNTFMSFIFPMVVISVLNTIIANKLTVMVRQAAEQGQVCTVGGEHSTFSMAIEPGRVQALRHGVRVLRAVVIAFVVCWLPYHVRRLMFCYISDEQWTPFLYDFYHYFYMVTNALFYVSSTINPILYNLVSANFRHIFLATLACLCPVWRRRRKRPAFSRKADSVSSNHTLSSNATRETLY
smiles,measurement,setting,value
CC(C)[C@@H]1CC[C@@H](C)C[C@H]1O [l-menthol],Inhibition by l-Menthol (%),[1],0%
same,Dose dependence of the ambulation-promoting effect,"mouse ambulation; 100-800 mg/kg s.c., Kruskal-Wallis test P < 0.0001",dose dependent
same,Time of maximum ambulatory activity after administration,mouse ambulation; subcutaneous 100-800 mg/kg,5 min
same,Inhibition by l-Menthol (%),[2],0%
same,Inhibition by l-Menthol (%),GABA B receptor,1.1%
same,Inhibition by l-Menthol (%),K channel KA,5.11%
same,Inhibition by l-Menthol (%),K Channel SkCa,2.36%
same,Inhibition by l-Menthol (%),Leukotriene D4 receptor,0%
same,Inhibition by l-Menthol (%),Ca Channel (Type N),0%
same,Inhibition by l-Menthol (%),Leukotriene B4 receptor,11.63%
same,Inhibition by l-Menthol (%),[3],6.12%
same,Inhibition of the binding of 32 isotope-labeled ligands (Table 3 (b)),[4],did not measurably inhibit
same,"Inhibition rates, 9 isotope-labeled ligands (Table 3 (a))",[4],< 1%
same,Inhibition by l-Menthol (%),[5],0%
same,Inhibition by l-Menthol (%),[6],0.37%
same,Inhibition by l-Menthol (%),CCK A receptor (Human),0%
same,Inhibition by l-Menthol (%),[7],8.57%
same,Inhibition by l-Menthol (%),[8],0%
same,Inhibition by l-Menthol (%),[9],0%
same,Inhibition by l-Menthol (%),[10],0%
same,Inhibition by l-Menthol (%),IP3 receptor,0.12%
same,Inhibition by l-Menthol (%),[11],0.66%
same,Inhibition by l-Menthol (%),[12],8.22%
same,Inhibition by l-Menthol (%),[13],3.79%
same,Inhibition by l-Menthol (%),[14],13.53%
same,Inhibition by l-Menthol (%),[15],24.78%
same,Inhibition by l-Menthol (%),[16],7.89%
same,Inhibition by l-Menthol (%),[17],0%
same,Inhibition by l-Menthol (%),CRF1 receptor (Human),0%
same,Inhibition by l-Menthol (%),[18],2.87%
same,Inhibition by l-Menthol (%),[19],16.92%
same,Inhibition by l-Menthol (%),[20],0%
same,Inhibition by l-Menthol (%),[21],0.14%
same,Inhibition by l-Menthol (%),[22],0%
same,Inhibition by l-Menthol (%),[23],1.83%
same,Inhibition by l-Menthol (%),Vasopressin V1 receptor,0%
same,Inhibition by l-Menthol (%),[24],7.75%
